PABP polyA inh: blocks human PABP binding to poly(A) RNA | hit rate 1% among 290,000 | inhibition, % at 35 µM | AID 2014 | fluorescence polarization;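 also: calls also rest on retests at 20 µM and on dose response follow-up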
eIF4H inh: inhibitors of RNA binding by human eIF4H. Q15056. hit rate 0.94% among 290,000. eIF4H fluorescence polarization binding assay. inhibition, % at 35 µM;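 also: calls also rest on retests at 20 µM and on dose response follow-up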
MT1-MMP act inh: inhibitors of human MT1-MMP activation | AID 651647 | HT1080 RFP-PRO-GFP cells, GFP/RFP ratio fluorescence, overnight; percent of plate control window, DMSO zero | GFP/RFP ratio change, % at 20 µM | P50281 | hit rate 0.061% among 360,000;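 active = GFP/RFP ratio change of at least 30% with cell ATP level not reduced by more than half and red fluorescence within 50% of control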
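Read-out: GFP/RFP fluorescence ratio; Test system: RFP-PRO-GFP reporter HT1080 cells; Compound dosing: single-point 20 µM compound, 1% DMSO; Times: overnight compound exposure at 37 °C.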
SKN-1 block: C. elegans SKN-1 inhibition. hit rate 0.49% among 360,000. inhibition, % at 21.8 µM. AID 624304. C. elegans VP596 Pgst-4::GFP/RFP ratio, acrylamide-induced, 24 h;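 active = interference check ratio from 0.5 to 1.5 plus GFP to RFP signal ratio inhibition reaching or exceeding a fixed threshold, cut at about 30% in these data, passing the limit was not always enough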
PABP1 MLLE inh: blocks PAM2 peptide binding to the PABP1 MLLE domain | P11940 | GST-MLLE / FITC-PAM2 fluorescence polarization | inhibition, % at 20 µM | hit rate 0.36% among 360,000 | AID 588489; in the data active = inhibition above about 35%, passing the limit was not always enough;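 also: plate controls were DMSO wells with GST-MLLE for no effect and wells lacking GST-MLLE protein for full effect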
Starred values were filed as active, the others as inactive; ? = inconclusive; . = no result shown; + = active, no number. Compounds with a hit are over-represented: about 1.7% of the library has one in this group of screens. Unless noted, no rule for the calls is given here.

SMILES	PABP polyA inh	eIF4H inh	MT1-MMP act inh	SKN-1 block	PABP1 MLLE inh
CCCNC(=O)C1(C)CCCN(Cc2ccc3ccccc3c2)C1 (stereo not given)	.	.	0	-2	1
O=c1ccsn1Cc1ccccc1	-5	-4	0	-12	16
Cc1nc(C(F)(F)F)ccc1C(=O)N1CCC1(C)C(=O)NS(=O)(=O)c1cccc(F)c1 (stereo not given)	.	.	3	6	8
O=C(Cc1ccccc1)Nc1nnc(-c2ccco2)s1	30*	64	6	-11	-6
COC(=O)CCCC1=CC2=C(c3ccccc3)C(=O)C(C)(OC(=O)C3CCCC3)C(=O)C2=CN1Cc1ccco1 (stereo not given)	39*	60	-17	-9	37
O=C(N/N=C\C=C\c1ccco1)c1cncc(Br)c1	46*	66*	6	-2	-7
Cc1cc(/C=C(\C#N)C(=O)Nc2ccccc2)c(C)n1-c1cccnc1	87	6	0	5	11
Cc1ccc(Cl)cc1N1CCN(C(=O)CN(c2ccccc2)S(=O)(=O)N(C)C)CC1	-9	62*	-12	17	7
CSc1ccc(Cl)c(C(=O)OCC(=O)NCc2ccco2)c1	18	33	-3	1	-10
CCN(CC)C(=O)Oc1ccc(Cl)c2ccccc12	8	1	4	16	-7
CCOc1ccc(-n2ccc(=O)c(C(=O)Nc3ccc(S(=O)(=O)Nc4nccs4)cc3)n2)cc1	10	34	0	12	9
CCOc1ccc(-c2cc(C(=O)Nc3ccc(C)c(NS(C)(=O)=O)c3)[nH]n2)c(C)c1	.	.	-7	22	-1
Cc1ccc(C)c(NC2=C(Cl)C(=O)OC2OC(C)C)c1 (stereo not given)	68*	+	3	6	-7
O=c1[nH]c2ccc(NC(=S)Nc3ccc(F)cc3)cc2[nH]1	8	2	0	-8	19
CCn1c(SCC(=O)NC2CCCCC2)nnc1-c1cc2cccc(OC)c2o1	-6	-6	2	45*	-114
NS(=O)(=O)c1ccc(CNC(=O)Cc2ccc(S(=O)(=O)N3CCOCC3)s2)cc1	.	.	2	7	-18
CN(c1ccc(C(=O)NC2CCCCC2)cc1)S(=O)(=O)c1ccccc1	12	-6	4	10	11
CCN(C(=O)CSc1nnc(SC)s1)c1c(N)n(Cc2ccccc2)c(=O)[nH]c1=O	.	.	-2	-4	-19
CCn1nc(C(=O)Nc2ccc(S(=O)(=O)Nc3ncccn3)cc2)c2ccccc2c1=O	3	3	1	-11	-12
CC[C@@]1(C(=O)OC)N[C@H](CN(C)C(=O)c2ccc(F)cc2)[C@@H]2C(=O)N(C)C(=O)[C@@H]21	.	.	1	-6	5
CCc1ccc(/C=C2\SC(=S)N(CCCC(=O)Nc3ccccn3)C2=O)cc1	?	?	-6	47*	-37
CC(=O)Nc1ccc(NC(=S)NC(=O)/C=C/c2ccco2)cc1	32	74*	-4	2	14
Cc1c(Cl)cccc1NC(=S)NCCc1ccc(Cl)cc1	-4	-11	2	-7	10
c1ccc(COC2CCCN(Cc3nc(-c4cccs4)no3)C2)nc1 (stereo not given)	-1	-1	-1	-6	40*
COc1ccc(NS(=O)(=O)c2ccc(N3CCCC3)c(NC(=S)Nc3cccc(C)c3C)c2)cc1	8	10	-3	4	28
SMILES	PABP polyA inh	eIF4H inh	MT1-MMP act inh	SKN-1 block	PABP1 MLLE inh
COc1ccc(-c2cc(-c3ccccc3)n[nH]2)c(O)c1	8	3	6	35*	-8
COc1cccc(-c2nc(-c3ccc(Br)o3)no2)c1	-2	4	3	-9	-7
NC(=O)c1ccsc1NC(=O)C1CCCN1S(=O)(=O)c1ccc(Cl)cc1 (stereo not given)	-6	3	0	2	10
Nc1ccc2nc(-c3ccccc3)sc2c1	-12	-6	-6	82*	-3
Cc1c(C(=O)NCc2ccc3c(c2)cc(C)n3C)cccc1[N+](=O)[O-]	0	19	62	55	48*
Fc1ccc(NC(=S)N2CCCC(c3ccccc3)=N2)cc1	+	54*	0	-8	-90
Cc1ccc(Cl)cc1N(CC(=O)Nc1cccc(N(C)S(C)(=O)=O)c1)S(C)(=O)=O	3	2	-8	-7	5
CN(C)S(=O)(=O)c1cccc(NC(=S)N/N=C/c2ccc(O)c(O)c2O)c1	35*	57*	-4	1	17
Cc1ccc(C)c(S(=O)(=O)Nc2ccc(O)c(Sc3ncn[nH]3)c2)c1	55*	79*	-1	-4	18

Bioassay records from PubChem.
